≈ marks a conversion by molar mass, not a printed value.
Assays:
Mycobacterium kansasii [1] = experiment: Antimycobacterial activity against INH/RIF/rifabutin/OFX/EMB Mycobacterium kansasii CNCTC 6509/96 clinical isolate assessed as bacterial growth inhibition incubated for 7 days by two-fold serial dilution method; assay type: functional; settings: CNCTC 6509/96, 168 h, time 7 day
Method in brief: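 Šula's liquid semisynthetic medium; M. kansasii clinical isolate 6509/96 used at stock dilution 10−4, final ~1.5 × 10^5 CFU mL−1. Two-fold dilutions ran 1000–1 μM with final DMSO 1.0% (v/v). MIC was read visually as complete growth inhibition after 7, 14 and 21 days.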

[2] = tested on: Trichophyton interdigitale; experiment: Antifungal activity against Trichophyton interdigitale ATCC 9533 measured after 24 to 48 hrs by microdilution broth method; assay type: functional; settings: time 24-48 hrs
Lichtheimia corymbifera = experiment: Antifungal activity against Lichtheimia corymbifera CCM 8077 measured after 24 to 48 hrs by microdilution broth method; assay type: functional; settings: time 24-48 hrs
Method in brief: (§1)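 Filamentous fungi tested by broth microdilution per EUCAST with minor changes. Compounds were tested at 0.98–500 μM with final DMSO ≤1.0% (v/v). Plates were incubated statically, dark and humidified, at 35 ± 2 °C for 24 and 48 h. MIC was the lowest concentration showing no visible growth.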

Aspergillus flavus = experiment: Antifungal activity against Aspergillus flavus CCM 8363 measured after 24 to 48 hrs by microdilution broth method; assay type: functional; settings: time 24-48 hrs; method in brief: as §1
Aspergillus fumigatus = experiment: Antifungal activity against Aspergillus fumigatus ATCC 204305 measured after 24 to 48 hrs by microdilution broth method; assay type: functional; settings: time 24-48 hrs; method in brief: as §1
Candida tropicalis [3] = experiment: Antifungal activity against Candida tropicalis ATCC 750 measured after 24 to 48 hrs by microdilution broth method; assay type: functional; settings: time 24-48 hrs
Method in brief: (§2)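 Yeast broth microdilution per EUCAST, slightly modified. Medium was RPMI-1640 with 2% glucose, MOPS-buffered to pH 7.0. Compounds were tested at 0.98–500 μM with final DMSO ≤1.0% (v/v). Inoculum came from 18–24 h cultures, final ~1–5 × 10^5 CFU mL−1. Plates were incubated statically, dark and humidified, at 35 ± 2 °C. MIC was read visually at 24 and 48 h (no visible growth).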

[4] = tested on: Mycobacterium tuberculosis; experiment: Antimycobacterial activity against multidrug sensitive Mycobacterium tuberculosis H37Rv CNCTC 331/88 assessed as bacterial growth inhibition incubated for 14 days by two-fold serial dilution method; assay type: functional; settings: H37Rv CNCTC 331/88, 336 h, time 14 day
Candida tropicalis [5] = experiment: Antifungal activity against Candida tropicalis CCM 8264 measured after 24 to 48 hrs by microdilution broth method; assay type: functional; settings: time 24-48 hrs; method in brief: as §2
Mycobacterium avium [6] = experiment: Antimycobacterial activity against INH/RIF/rifabutin/OFX/EMB resistant Mycobacterium avium CNCTC 330/88 assessed as bacterial growth inhibition incubated for 21 days by two-fold serial dilution method; assay type: functional; settings: CNCTC 330/88, 504 h, time 21 day
Method in brief: (§3)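 M. avium CNCTC 330/88 (stock suspension dilution 10−5) grown in Šula's semisynthetic liquid medium; two-fold serial dilutions 1000 to 1 μM from DMSO stocks (final DMSO 1.0% v/v); final load 1.5 × 10^5 CFU mL−1; MIC read visually as lowest concentration giving complete growth inhibition after 14 and 21 days.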

Pichia kudriavzevii [7] = experiment: Antifungal activity against Candida krusei CCM 8271 measured after 24 to 48 hrs by microdilution broth method; assay type: functional; settings: time 24-48 hrs; method in brief: as §2
Pichia kudriavzevii [8] = experiment: Antifungal activity against Candida krusei ATCC 6258 measured after 24 to 48 hrs by microdilution broth method; assay type: functional; settings: time 24-48 hrs; method in brief: as §2
Candida albicans [9] = experiment: Antifungal activity against Candida albicans ATCC 24443 measured after 24 to 48 hrs by microdilution broth method; assay type: functional; settings: time 24-48 hrs; method in brief: as §2
[10] = tested on: Mycobacterium tuberculosis; experiment: Antimycobacterial activity against Mycobacterium tuberculosis H37Rv CNCTC 331/88 assessed as bacterial growth inhibition incubated for 21 days by two fold serial dilution method; assay type: functional; settings: H37Rv CNCTC 331/88, 504 h, time 21 day
Mycobacterium kansasii [11] = experiment: Antimycobacterial activity against multi-drug resistant Mycobacterium kansasii clinical isolate CNCTC 6509/96 assessed as bacterial growth inhibition incubated for 21 days by two-fold serial dilution method; assay type: functional; settings: CNCTC 6509/96, 504 h, time 21 day
Method in brief: (§4)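 M. kansasii clinical isolate 6509/96 (stock dilution 10−4) in Šula's semisynthetic liquid medium; two-fold serial dilutions 1000 to 1 μM, DMSO final 1.0% v/v; final load 1.5 × 10^5 CFU mL−1; MIC read visually as complete growth inhibition at 7, 14 and 21 days.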

[12] = tested on: Trichophyton interdigitale; experiment: Antifungal activity against Trichophyton interdigitale CCM 8377 measured after 24 to 48 hrs by microdilution broth method; assay type: functional; settings: time 24-48 hrs
Candida parapsilosis [13] = experiment: Antifungal activity against Candida parapsilosis ATCC 22019 measured after 24 to 48 hrs by microdilution broth method; assay type: functional; settings: Lodderomyces parapsilosis, time 24-48 hrs; method in brief: as §2
Candida albicans [14] = experiment: Antifungal activity against Candida albicans CCM 8320 measured after 24 to 48 hrs by microdilution broth method; assay type: functional; settings: time 24-48 hrs; method in brief: as §2
Candida parapsilosis [15] = experiment: Antifungal activity against Candida parapsilosis CCM 8260 measured after 24 to 48 hrs by microdilution broth method; assay type: functional; settings: Lodderomyces parapsilosis, time 24-48 hrs; method in brief: as §2
Mycobacterium kansasii [16] = experiment: Antimycobacterial activity against multi-drug resistant Mycobacterium kansasii CNCTC 6509/96 clinical isolate assessed as bacterial growth inhibition incubated for 14 days by two-fold serial dilution method; assay type: functional; settings: CNCTC 6509/96, 336 h, time 14 day; method in brief: as §4
Mycobacterium avium [17] = experiment: Antimycobacterial activity against INH/RIF/rifabutin/OFX/EMB resistant Mycobacterium avium CNCTC 330/88 assessed as bacterial growth inhibition incubated for 14 days by two-fold serial dilution method; assay type: functional; settings: CNCTC 330/88, 336 h, time 14 day; method in brief: as §3
[18] = Hemolytic activity in human Red blood cells assessed as effect of lipid bilayer membrane incubated for 1 hr by absorbance based spectrophotometric analysis; assay type: toxicity, cell-based; settings: erythrocyte
Method in brief: (§5)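 Human erythrocyte suspension mixed 1:1 with compound in Hartmann's solution at final 125 μM, final DMSO 1.0% (v/v), 37 °C for 1 h. After centrifugation, released haemoglobin in the supernatant was read at 405 nm. Negative control was hRBCs with 1.0% DMSO; positive control was hRBCs sonicated for 1 min.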

Staphylococcus aureus = experiment: Antibacterial activity against methicillin-resistant Staphylococcus aureus ATCC 43300 assessed as bacterial growth inhibition incubated for 24 to 48 hrs by broth microdilution method; assay type: functional; settings: time 24-48 hrs
Method in brief: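 Broth microdilution per EUCAST with slight modification in cation-adjusted Mueller-Hinton broth; compounds from DMSO stocks (final DMSO ≤1.0% v/v), 0.98–500 μM; final inoculum about 5 × 10^5 CFU mL−1 from 16–24 h cultures; static incubation in dark, humidified air at 35 ± 2 °C; MIC read by eye at 24 and 48 h as lowest concentration without visible growth.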

[19] = tested on: Staphylococcus epidermidis; experiment: Antibacterial activity against Staphylococcus epidermidis ATCC 12228 assessed as bacterial growth inhibition incubated for 24 to 48 hrs by broth microdilution method; assay type: functional; settings: time 24-48 hrs
Method in brief: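 Broth microdilution in cation-adjusted Mueller-Hinton broth, adapted from EUCAST. Compounds were tested at 0.98–500 μM with final DMSO ≤1.0% (v/v). Inoculum came from 16–24 h cultures, final ~5 × 10^5 CFU mL−1. Plates were incubated statically, dark and humidified, at 35 ± 2 °C. MIC was read by eye at 24 and 48 h as the lowest concentration with no visible growth.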

[20] = Hemolytic activity in human Red blood cells assessed as hemolysis rate incubated for 1 hr by absorbance based spectrophotometric analysis relative to control; assay type: toxicity, cell-based, Erythrocyte; settings: read-out: Activity; method in brief: as §5

Row | SMILES | MIC (Mycobacterium kansasii [1]) [µM] | MIC [2] [µM] | MIC (Lichtheimia corymbifera) [µM] | MIC (Aspergillus flavus) [µM] | MIC (Aspergillus fumigatus) [µM] | MIC (Candida tropicalis [3]) [µM] | MIC [4] [µM] | MIC (Candida tropicalis [5]) [µM] | MIC (Mycobacterium avium [6]) [µM] | MIC (Pichia kudriavzevii [7]) [µM] | MIC (Pichia kudriavzevii [8]) [µM] | MIC (Candida albicans [9]) [µM] | MIC [10] [µM] | MIC (Mycobacterium kansasii [11]) [µM] | MIC [12] [µM] | MIC (Candida parapsilosis [13]) [µM] | MIC (Candida albicans [14]) [µM] | MIC (Candida parapsilosis [15]) [µM] | MIC (Mycobacterium kansasii [16]) [µM] | MIC (Mycobacterium avium [17]) [µM] | also measured
1 | C/C(=N\NC(=O)c1ccncc1)C(=O)Nc1ccccc1Oc1ccccc1 | 4 (≈ 1.5 µg/mL) | > 500 | > 500 | > 500 | > 500 | > 500 | 0.25 (≈ 0.0936 µg/mL) | > 500 | ≥ 1000 | > 500 | > 500 | > 500 | 0.5 (≈ 0.187 µg/mL) | 16 (≈ 5.99 µg/mL) | > 500 | > 500 | > 500 | > 500 | 8 (≈ 3 µg/mL) | ≥ 1000 | 
2 | C/C(=N\NC(=O)c1ccncc1)C(=O)Nc1ccc(Oc2ccccc2)cc1 | ≤ 1 | > 500 | > 500 | > 500 | > 500 | > 500 | 0.25 (≈ 0.0936 µg/mL) | > 500 | 500 (≈ 187 µg/mL) | > 500 | > 500 | > 500 | 0.25 (≈ 0.0936 µg/mL) | 2 (≈ 0.749 µg/mL) | > 500 | > 500 | > 500 | > 500 | ≤ 1 | 500 (≈ 187 µg/mL) | Activity [18]: Non-toxic
3 | C/C(=N\NC(=O)c1ccncc1)C(=O)NNC(=O)c1ccncc1 | 8 (≈ 2.61 µg/mL) |  |  |  |  |  | 0.25 (≈ 0.0816 µg/mL) |  | 500 (≈ 163 µg/mL) |  |  |  | 0.5 (≈ 0.163 µg/mL) | 16 (≈ 5.22 µg/mL) |  |  |  |  | 16 (≈ 5.22 µg/mL) | 500 (≈ 163 µg/mL) | MIC (Staphylococcus aureus): 500 µM (≈ 163 µg/mL); MIC [19]: 250 µM (≈ 81.6 µg/mL)
4 | COc1cnc(NS(=O)(=O)c2ccc(NC(=O)/C(C)=N/NC(=O)c3ccncc3)cc2)nc1 | 32 (≈ 15 µg/mL) | > 500 | > 500 | > 500 | > 500 | > 500 | 2 (≈ 0.939 µg/mL) | > 500 | ≥ 1000 | > 500 | > 500 | > 500 | 2 (≈ 0.939 µg/mL) | 32 (≈ 15 µg/mL) | > 500 | > 500 | > 500 | > 500 | 32 (≈ 15 µg/mL) | ≥ 1000 | 
5 | C/C(=N\NC(=O)c1ccncc1)C(=O)Nc1ccc(Oc2ccc(Cl)cc2)c(Cl)c1 | 32 (≈ 14.2 µg/mL) | > 500 | > 500 | > 500 | > 500 | > 500 | 0.5 (≈ 0.222 µg/mL) | > 500 | 500 (≈ 222 µg/mL) | > 500 | > 500 | > 500 | 0.5 (≈ 0.222 µg/mL) | 64 (≈ 28.4 µg/mL) | > 500 | > 500 | > 500 | > 500 | 64 (≈ 28.4 µg/mL) | 500 (≈ 222 µg/mL) | 
6 | C/C(=N\NC(=O)c1ccncc1)C(=O)Nc1ccc(-c2ccccc2)cc1 | 8 (≈ 2.87 µg/mL) |  |  |  |  |  | ≤ 0.25 |  | > 250 |  |  |  | ≤ 0.25 | 16 (≈ 5.73 µg/mL) |  |  |  |  | 8 (≈ 2.87 µg/mL) | > 250 | hemolysis at 1 h [20]: 0.01%
7 | C/C(=N\NC(=O)c1ccncc1)C(=O)Nc1ccc(Oc2ccc(Cl)cc2)cc1 | 1 (≈ 0.409 µg/mL) | > 500 | > 500 | > 500 | > 500 | > 500 | 0.5 (≈ 0.204 µg/mL) | > 500 | 500 (≈ 204 µg/mL) | > 500 | > 500 | > 500 | 0.5 (≈ 0.204 µg/mL) | 4 (≈ 1.64 µg/mL) | > 500 | > 500 | > 500 | > 500 | 2 (≈ 0.818 µg/mL) | 500 (≈ 204 µg/mL) | 

Reference: ChEMBL document CHEMBL6177921, “Enhancing the antimycobacterial efficacy of pyridine-4-carbohydrazide: linkage to additional antimicrobial agents via oxocarboxylic acids” (RSC Med Chem, 2025)
